Entries after “also recorded” stand apart in the source; their conditions may differ.

Series [1] concerns malignant T-cell lines. The note with it: cited from earlier work.
In series [2] the test system is BJ. Nature of the series: MTS cytotoxicity assay, 72 h, BJ fibroblasts. It counts as cell-based, human. Conditions: Homo sapiens, BJ, read-out: IC50 BJ. In short, it runs like this:
(§1)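 Human lines were kept at 37 °C, 5% CO2 in recommended medium plus 10% FCS, penicillin–streptomycin, 2 mM glutamine, 1 mM bicarbonate, 1 mM pyruvate and 20 mM HEPES, and were mycoplasma-tested biweekly. Cells were exposed to test compound for 72 h on a robotic screening platform, then read by MTS. DMSO-treated cells were the negative control. IC50 came from dose–response curves, mean of ≥6 replicates.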
For orientation: Tetrazolium assays rely on reduction of a dye to a coloured formazan, in cell work by metabolically active cells.

Series [3] relates to RAMOS. In words: MTS cytotoxicity assay, 72 h, RAMOS. The series is classed as cell-based, human. The note with it: Homo sapiens, Ramos, read-out: IC50 RAMOS. In short, it runs like this:
as §1

Series [4] relates to CCRF-CEM. Nature of the series: MTS cytotoxicity assay, 72 h, CCRF-CEM. The note with it: Homo sapiens, CCRF-CEM, read-out: IC50 CCRF-CEM. It counts as cell-based, human. In short, it runs like this: as §1
Series [5] relates to A549. In words: MTS cytotoxicity assay, 72 h, A549. It counts as cell-based, human. Conditions: Homo sapiens, A549, 72 h, read-out: IC50 A549. In outline: as §1
In series [6] the test system is p-ERK1/2 (Thr202/Tyr204). In words: Western blot of ERK1/2 phosphorylation in PHA-stimulated Jurkat cells. It counts as cell-based, human. In outline:
(§2)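 Jurkat cells at 0.5 × 10^6 per mL were stimulated with PHA 5 µg per mL in RPMI/10% FCS for 15 min, then given test compound at 10, 2.25 or 0.62 µM for 24 h. Controls were 0.1% DMSO and unstimulated cells. RIPA lysates (30 µg) were run on 10% SDS-PAGE and probed for p-ITK/BTK (Tyr551/Tyr511), ITK, p-ERK1/2 (Thr202/Tyr204), ERK1/2 and GAPDH using fluorescent secondaries. Phospho/total ratios were normalised to GAPDH.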
(A western blot detects proteins with antibodies after separation by electrophoresis.)

The test system of series [7] is HCT116-p53. Nature of the series: MTS cytotoxicity assay, 72 h, HCT116-p53. Conditions: Homo sapiens, read-out: IC50 HCT116-p53. The series is classed as cell-based, human. In outline: as §1
Series [8] relates to U2OS. Nature of the series: MTS cytotoxicity assay, 72 h, U2OS. The series is classed as cell-based, human. The note with it: Homo sapiens, U2OS, read-out: IC50 U2OS. In outline: as §1
Series [9] relates to p-ITK (Tyr551/Tyr511). In words: Western blot of ITK phosphorylation in PHA-stimulated Jurkat cells. It counts as cell-based, human. In short, it runs like this:
as §2

Series [10] deals with T1, Recombinant ITK (Homo sapiens, UniProt Q08881).
T1 sequence (Q08881 1-620): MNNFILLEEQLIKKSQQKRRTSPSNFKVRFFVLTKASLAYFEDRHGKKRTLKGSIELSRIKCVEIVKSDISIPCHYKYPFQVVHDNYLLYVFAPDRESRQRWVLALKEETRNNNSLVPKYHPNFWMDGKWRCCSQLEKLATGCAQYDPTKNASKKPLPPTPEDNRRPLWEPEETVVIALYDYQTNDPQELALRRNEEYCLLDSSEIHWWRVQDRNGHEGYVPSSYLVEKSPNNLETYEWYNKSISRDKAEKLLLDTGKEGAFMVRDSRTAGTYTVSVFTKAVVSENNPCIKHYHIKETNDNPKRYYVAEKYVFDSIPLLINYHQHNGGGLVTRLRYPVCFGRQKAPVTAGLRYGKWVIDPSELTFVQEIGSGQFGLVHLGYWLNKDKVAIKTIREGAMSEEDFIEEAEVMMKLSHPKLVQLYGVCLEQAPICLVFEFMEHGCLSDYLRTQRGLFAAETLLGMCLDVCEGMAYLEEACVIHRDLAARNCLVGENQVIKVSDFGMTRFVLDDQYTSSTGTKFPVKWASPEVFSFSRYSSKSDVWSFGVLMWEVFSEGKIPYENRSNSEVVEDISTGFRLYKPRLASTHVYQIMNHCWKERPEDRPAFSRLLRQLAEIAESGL
Nature of the series: In vitro biochemical kinase assay.

Series [11] deals with Recombinant BTK (Homo sapiens, UniProt Q06187). Nature of the series: In vitro biochemical kinase assay. Conditions: ADP-Glo; 0–10 µM range.
Chain of Recombinant BTK (Q06187 whole entry): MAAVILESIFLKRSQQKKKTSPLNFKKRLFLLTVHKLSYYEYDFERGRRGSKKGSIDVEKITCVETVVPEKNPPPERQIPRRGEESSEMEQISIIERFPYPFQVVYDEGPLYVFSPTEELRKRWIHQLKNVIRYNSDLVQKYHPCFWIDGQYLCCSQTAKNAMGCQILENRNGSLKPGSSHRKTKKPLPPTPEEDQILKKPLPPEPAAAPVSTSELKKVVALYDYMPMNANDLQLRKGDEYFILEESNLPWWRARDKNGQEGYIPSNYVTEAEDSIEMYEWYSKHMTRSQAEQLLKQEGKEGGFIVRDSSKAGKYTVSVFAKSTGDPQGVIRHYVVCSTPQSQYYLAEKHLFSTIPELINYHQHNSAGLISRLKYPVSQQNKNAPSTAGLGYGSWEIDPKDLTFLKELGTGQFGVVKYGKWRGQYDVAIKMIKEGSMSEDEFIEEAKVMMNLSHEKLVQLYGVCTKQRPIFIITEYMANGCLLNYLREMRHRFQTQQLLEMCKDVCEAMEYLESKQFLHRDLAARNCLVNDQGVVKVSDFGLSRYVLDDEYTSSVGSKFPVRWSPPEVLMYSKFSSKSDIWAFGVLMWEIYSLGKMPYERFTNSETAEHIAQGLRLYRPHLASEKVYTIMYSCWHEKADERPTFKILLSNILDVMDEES
Series [12] concerns Jurkat. Nature of the series: MTS cytotoxicity assay, 72 h, Jurkat. It counts as cell-based, human. Conditions: Homo sapiens, Jurkat, read-out: IC50 Jurkat. In short, it runs like this:
as §1

The nature of series [13]: MTS cytotoxicity assay, statements over groups of cell lines of the panel. It counts as cell-based, human. Conditions: human, BJ and MRC-5 non-cancerous fibroblast cell lines. In short, it runs like this: as §1
Series [14] deals with panel of human cell lines. The description is as above. The series is classed as cell-based. Conditions: stated together in the text. In short, it runs like this: as §1
Series [15] relates to K562. Nature of the series: MTS cytotoxicity assay, 72 h, K562. It counts as cell-based, human. The note with it: Homo sapiens, K562, 72 h, read-out: IC50 K562. In outline: as §1
For series [16], the system named is MRC-5. Nature of the series: MTS cytotoxicity assay, 72 h, MRC-5 fibroblasts. It counts as cell-based, human. The note with it: Homo sapiens, MRC5, 72 h, read-out: IC50 MRC-5. In outline: as §1
Series [17] relates to HCT116. Nature of the series: MTS cytotoxicity assay, 72 h, HCT116. The series is classed as cell-based, human. Conditions: Homo sapiens, HCT-116, 72 h, read-out: IC50 HCT116. In short, it runs like this: as §1

As to `COc1cc(C)c(Sc2cnc(NC(=O)c3ccc(CNC(C)C(C)(C)C)cc3)s2)cc1C(=O)N1CCN(C(C)=O)CC1` (stereo not drawn) [BMS-509744], the “effect in malignant T-cell lines” value in series [1] was “induced pro-apoptotic signaling and G2/M cell cycle arrest”.
As for `O=C(Nc1ccccc1)C1CN(c2cc(-c3cccc(F)c3)n[nH]c2=O)C1` [Compound 9, 1-(6-(3-fluorophenyl)-3-oxo-2,3-dihydropyridazin-4-yl)-N-phenylazetidine-3-carboxamide], the IC50 (in general, the concentration that inhibits the measured activity by half) in series [2] is > 50 µM; in [3] it was 9.58 µM; in series [4], 19.5 µM; in series [5], > 50 µM; in series [7] it was > 50 µM; in series [8] it was > 50 µM. In addition, the IC50 in series [10] is 0.87 µM; in series [12], 37.6 µM; in [15], > 50 µM; in [16], 43.2 µM; in [17], > 50 µM. Besides, in series [6] (PHA-stimulated Jurkat cells, 10 µM (highest concentration), 24 h), the “p-ERK1/2 (Thr202/Tyr204) level” value is on record as “reduced phosphorylation; also recorded: significant decrease”. Moreover, in [6] (highest tested concentration, normalized to GAPDH), the “p-ERK/ERK ratio (densitometry)” value was “significant decrease”. Moreover, the “total ITK level” value in series [9] (PHA-stimulated Jurkat cells, 10 µM, 24 h) is “modest reduction”. For the same compound, the “p-ITK (Tyr551/Tyr511) level” value in series [9] (PHA-stimulated Jurkat cells, 10, 2.25, 0.62 µM for 24 h) is recorded as “reduced phosphorylation; also recorded: concentration-dependent decrease; also recorded: concentration-dependent significant reduction”. For the same compound, the “p-ITK/ITK ratio (densitometry)” value in [9] (all concentrations tested, normalized to GAPDH) is given as “significant reduction”. The “BTK inhibition (in words)” value in series [11] is on record as “no measurable BTK inhibition; also recorded: no BTK inhibitory effect was observed; also recorded: absence of BTK activity”. For the same compound, in series [13], the IC50 at 72 h was > 50 µM. Besides, in series [14] (A549, HCT116, HCT116-p53, U2OS), the “IC50 / cytotoxicity in non-ITK/BTK (ITK-null) cancer lines” value was “inactive”. Further, in series [14] (non-cancerous fibroblasts (BJ, MRC-5)), the “IC50 / cytotoxicity in fibroblast cells” value is “inactive”.

The values are drawn from paper PMC12679438 (RSC Advances, 2025).
